VIM-2 inh: inhibitors of Pseudomonas aeruginosa VIM-2 metallo-beta-lactamase | purified VIM-2, nitrocefin hydrolysis, epi-absorbance fluorescence | inhibition, % at 5.6 µM | 290,000 tested, 0.89% active;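 active means inhibition above the mean of all tested compounds plus 3 SD, cutoff set per screening run, cut at about 7.5% in these data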;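 further: red hydrolysis product quenches plate fluorescence so inhibitors raise well fluorescence; 0% = enzyme with DMSO and 100% = DMSO without enzyme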
SUMO Mot1 rescue: SUMOylation pathway inhibition by Mot1-301 growth rescue. S. cerevisiae Mot1-301 growth rescue, ATP luminescence, 38.5C; percent above DMSO median, 100 means doubled. growth rescue, % at 18.8 µM. 320,000 tested, 1% active;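 active means every valid replicate shows activation above 250% relative to neutral control wells; inactive means the rest, any valid replicate at or below 250%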;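 further: OY570 slx delta 5 strain wells were the positive control but not used for scaling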
NALP3 yeast inh: NALP3 inhibition in yeast | Yeast reconstituted NLRP3/ASC/caspase-1, beta-gal luminescence, 24 h | inhibition, % at 10 µM | 330,000 tested, 0.39% active;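 active means inhibition of 50% or more; inactive means inhibition below 50%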;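 further: plate controls were induced DMSO wells for no effect and uninduced yeast grown without galactose for full effect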
NALP1 inh: inhibitors of NALP1 inflammasome in yeast; S. cerevisiae NALP1/ASC/caspase-1 growth, X-gal OD620, 72 h; inhibition, % at 10 µM; 280,000 tested, 0.61% active; AID 2071; in the data active means inhibition mostly above about 24%, no sharp cut-off; inactive means mostly below about 32%
PolyA inh: inhibitors of polyadenylation in S. cerevisiae; S. cerevisiae SKY197-pL101 polyadenylation reporter, beta-gal luminescence; efflux-impaired pdr1/pdr3 knockout yeast; score 100 = 6 SD above DMSO; activity score, % at 12 µM; 300,000 tested, 0.02% active; AID 1875;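 active means lowest replicate activity score at least 50, where 100 means six control SD above control mean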;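 further: yeast exposed to compound for 9 h at 30 °C; higher score means more reporter readthrough which indicates perturbed polyadenylation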
IMP-1 inh-1: inhibitors of Pseudomonas aeruginosa IMP-1 metallo-beta-lactamase; 290,000 tested, 0.45% active; purified IMP-1, nitrocefin hydrolysis, epi-absorbance fluorescence; inhibition, % at 5.6 µM;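 active means inhibition above the mean plus 3 SD of all compounds in the same screening run, cut at about 4.5% in these data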;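 further: 0% = IMP-1 with DMSO and 100% = DMSO wells lacking enzyme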
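Material – recombinant IMP-1 enzyme, purified · Amount – IMP-1 0.2 nM before substrate addition · Medium – HEPES buffer pH 7.1 with ZnSO4 and Brij 35 · Timing – 25 °C, 15 min preincubation, 25 min reaction · Measured by – plate fluorescence quenching by hydrolysis product, ex 480/em 530 nm · Read-out – percent enzyme inhibition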
IMP-1 inh-2: selectivity counter-screen for VIM-2 inhibitors: IMP-1 metallo-beta-lactamase inhibitors; shares compounds with VIM-2 inh; 1,300 tested, under 10 active; purified IMP-1, nitrocefin hydrolysis, epi-absorbance fluorescence; AID 1856; inhibition, % at 5.6 µM; call rule not given here;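 further: 0% = enzyme with vehicle and 100% = vehicle without enzyme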
VIM-2 FRET inh: counter-screen for VIM-2 inhibitors: epi-absorbance artifacts via FRET. shares compounds with VIM-2 inh. 1,300 tested, 23% active. inhibition, % at 5.6 µM. purified VIM-2, CCF2 FRET substrate hydrolysis;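 active means inhibition above the mean of all tested compounds plus 3 SD, cut at about 19% in these data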;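 further: 0% = VIM-2 plus DMSO and 100% = no enzyme wells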
TEM-1 inh: TEM-1 inhibition, counter-screen for VIM-2 inhibitors | shares compounds with VIM-2 inh | Purified TEM-1, nitrocefin hydrolysis, epi-absorbance fluorescence | inhibition, % at 5.6 µM | 1,300 tested, 3% active | AID 1866;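 active means inhibition above that campaign's mean inhibition plus 3 SD, cut at about 0.46% in these data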;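 further: 0% = TEM-1 with DMSO and 100% = TEM-1 with 100 µM potassium clavulanate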
Target sequence (P62593 whole entry, looked up): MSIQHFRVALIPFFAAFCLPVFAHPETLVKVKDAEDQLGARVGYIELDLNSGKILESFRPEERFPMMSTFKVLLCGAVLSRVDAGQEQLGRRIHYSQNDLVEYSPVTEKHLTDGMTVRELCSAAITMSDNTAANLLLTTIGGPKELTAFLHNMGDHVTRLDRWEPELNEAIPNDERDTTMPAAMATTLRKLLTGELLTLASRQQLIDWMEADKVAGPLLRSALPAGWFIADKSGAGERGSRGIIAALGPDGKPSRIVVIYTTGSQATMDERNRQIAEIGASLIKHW
VIM-2 confirm 2: confirmation of P. aeruginosa VIM-2 metallo-beta-lactamase inhibitors. shares compounds with VIM-2 inh. purified VIM-2, nitrocefin hydrolysis, epi-absorbance. inhibition, % at 5.6 µM. 1,300 tested, 96% active. AID 2187;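 active means inhibition of the VIM-2 beta-lactamase enzyme above about 11% from the earlier first-round screen, limit read from the data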;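 further: 0% = VIM-2 with DMSO and 100% = buffer wells without enzyme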
* hit, by the source's call; · = no result given. In the library only some 2.9% were active in any assay of this set; here they are far more common.

SMILES	VIM-2 inh	SUMO Mot1 rescue	NALP3 yeast inh	NALP1 inh	PolyA inh	IMP-1 inh-1	IMP-1 inh-2	VIM-2 FRET inh	TEM-1 inh	VIM-2 confirm 2
O=C(Cc1ccc(Br)cc1)Nc1ccc(Cl)cc1	-2	5	28	-2	-4	-2	·	·	·	·
O=C(Nc1cc(S(=O)(=O)N2CCOCC2)ccc1Cl)C1CCC1	·	71	5	·	13	·	·	·	·	·
Cc1ccc2nc3c(cc(C(=O)NCC4CCCO4)n3C)c(=O)n2c1 (stereo unspecified)	1	·	·	4	·	-2	·	·	·	·
O=C(CSc1nnc(NC(=O)C2CCCCC2)s1)NCc1ccco1	28*	-8	8	11	2	-4	-4	62*	-7	43*
CC(=NNC(=O)Cn1ccc(C(F)(F)F)n1)c1ccc(-n2ccnc2)cc1	·	14	8	·	·	·	·	·	·	·
CCc1cc(=O)oc2cc(C)cc(OCC(=O)NCCCn3ccnc3)c12	51*	12	14	-1	-11	0	-3	-2	-7	61*
Cc1ccc(OCC(COCc2ccccc2)NC(C)C)cc1 (stereo unspecified)	·	13	27	·	-13	·	·	·	·	·
CN(CC(=O)Nc1ccc(Cl)c(C(F)(F)F)c1)C(=O)CNC(=O)C1CCCCC1	·	145	8	·	·	·	·	·	·	·
Cc1cc(C)nc(NS(=O)(=O)c2ccc(NC(=O)c3cc(=O)c4ccccc4o3)cc2)n1	-7	1	-3	8	-1	-1	·	·	·	·
CCCCn1c(N)c(N(CC(C)C)C(=O)CC2CCCC2)c(=O)[nH]c1=O	·	-5	16	·	5	·	·	·	·	·
CCCCn1c(N)c(N(CCOC)C(=O)c2ccc(F)c(S(=O)(=O)N3CCOCC3)c2)c(=O)[nH]c1=O	·	13	11	·	-7	·	·	·	·	·
Cc1c(C)c2ccc(OCC(=O)NCCCn3ccnc3)cc2oc1=O	21*	-1	14	7	-10	0	-4	-1	-6	32*
CSc1nc(C)c2c(n1)N(c1ccc(O)cc1)CC2	16*	-14	2	17	12	-3	-2	8	-6	27*
CCN(CC)c1ccc(-c2nn3c(-c4ccccc4OC)nnc3s2)cc1	13*	2	16	12	-27	-4	-4	-9	-8	1
COc1cc2c(cc1OC)C(c1ccc(-c3ccccc3Cl)o1)=NCC2	19*	-13	28	25	-10	-1	-2	8	-5	28*
Cc1c(OCC(=O)NCCCN2CCOCC2)ccc2c1oc(=O)c1ccccc12	26*	2	-2	19	4	-2	-1	1	-4	38*
COCCCNC(=O)c1cc2c(=O)n3cccc(C)c3nc2n(C(C)C)c1=N	13*	-22	8	16	7	-4	0	-79	1.1*	28*
Cc1onc(-c2ccccc2)c1C(=O)N/N=C/c1ccco1	34*	-22	12	11	4	-5	-4	3	-5	2
CCN1C(=O)/C(=C2\SC(N3CCOCC3)=NC2=O)c2ccccc21	15*	·	3	-3	-5	-1	-2	-1	-7	24*
C=CCn1c2ccccc2c2nn(C)c(=S)nc21	14*	601	16	21	-8	-1	-4	0	-8	17*
